Assay results from ChEMBL document CHEMBL1125103, “Structure-activity relationships for metal-labeled blood flow tracers: comparison of keto aldehyde bis(thiosemicarbazonato)copper(II) derivatives” (J Med Chem, 1990).
Blank lines part the entries; values can stand above or below the substance they belong to.

Key:
[1] = Partition coefficient (logP); format: physicochemical; settings: octanol/water
In short: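 1-Octanol (1 mL) and isotonic Tris buffer pH 7.0 (1 mL) vortexed with 1–5 μL of the 67Cu-labeled aqueous complex, then centrifuged at >1200g for 5 min. Both phases were gamma counted in a window on the 185 keV peak. P = counts per g octanol / counts per g water. The octanol phase was re-extracted; the value is from the second and third extractions, mean of six measurements.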

[2] = species: Rattus norvegicus; assay: Pulmonary levels of tracer copper in rats 5 min after injection into the femoral vein; format: functional, organism-based
In short: (§1)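 Copper-67 bis(thiosemicarbazone) complex, 0.2 mL (1–3 μCi) in 5–10% ethanol, injected with a 27-gauge needle into the exposed femoral vein of ether-anesthetized Sprague-Dawley rats (generally 175–225 g). Dose was set by weighing the syringe. Rats were killed by decapitation; organs were excised, blotted and weighed, and counted for 67Cu by gamma counting against a diluted standard dose. Values are percent injected dose per organ, with blood volume taken as 7% of body mass. Generally four rats per time point; mean ± SD.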

[3] = species: Rattus norvegicus; assay: Brain levels of tracer copper in rats 1 min after injection into the femoral vein; format: functional, organism-based; in short: as §1
[4] = species: Rattus norvegicus; assay: Myocardial levels of tracer copper in rats 5 min after injection into the femoral vein; format: functional, organism-based; settings: Myocardium; in short: as §1
[5] = species: Rattus norvegicus; assay: Liver levels of tracer copper in rats 1 min after injection into the femoral vein; format: functional, organism-based; in short: as §1
[6] = species: Rattus norvegicus; assay: Kidney levels of tracer copper in rats 1 min after injection into the femoral vein; format: functional, organism-based; in short: as §1
[7] = species: Rattus norvegicus; assay: Myocardial levels of tracer copper in rats 2 hr after injection into the femoral vein; format: functional, organism-based; settings: Myocardium; in short: as §1
[8] = species: Rattus norvegicus; assay: Kidney levels of tracer copper in rats 2 hr after injection into the femoral vein; format: functional, organism-based; in short: as §1
[9] = species: Rattus norvegicus; assay: (§2) Blood levels of tracer copper in rats 5 min after injection into the femoral vein; format: functional, organism-based; in short: as §1
[10] = species: Rattus norvegicus; assay: Blood levels of tracer copper in rats 2 hr after injection into the femoral vein; format: functional, organism-based; in short: as §1
[11] = species: Rattus norvegicus; assay: Blood levels of tracer copper in rats 1 min after injection into the femoral vein; format: functional, organism-based; in short: as §1
[12] = species: Rattus norvegicus; assay: Kidney levels of tracer copper in rats 5 min after injection into the femoral vein; format: functional, organism-based; in short: as §1
[13] = species: Rattus norvegicus; assay: Brain levels of tracer copper in rats 5 min after injection into the femoral vein; format: functional, organism-based; in short: as §1
[14] = species: Rattus norvegicus; assay: Liver levels of tracer copper in rats 2 hr after injection into the femoral vein; format: functional, organism-based; in short: as §1
[15] = species: Rattus norvegicus; assay: Liver levels of tracer copper in rats 5 min after injection into the femoral vein; format: functional, organism-based; in short: as §1
[16] = species: Rattus norvegicus; assay: Myocardial levels of tracer copper in rats 1 min after injection into the femoral vein; format: functional, organism-based; settings: Myocardium; in short: as §1
[17] = species: Rattus norvegicus; assay: Pulmonary levels of tracer copper in rats 1 min after injection into the femoral vein; format: functional, organism-based; in short: as §1
[18] = species: Rattus norvegicus; assay: as §2; format: functional, organism-based; in short: as §1; remark: listed apart in the source
[19] = species: Rattus norvegicus; assay: Brain levels of tracer copper in rats 2 hr after injection into the femoral vein; format: functional, organism-based; in short: as §1
[20] = species: Rattus norvegicus; assay: Pulmonary levels of tracer copper in rats 2 hr after injection into the femoral vein; format: functional, organism-based; in short: as §1

- logP [1]: 1.78
Substance: Propyl glyoxal bis(thiosemicarbazone)(67Cu-n-PrTS) [listing 1 of 2 here]

Substance: Propyl glyoxal bis(thiosemicarbazone)(67Cu-n-PrTS) [listing 2 of 2 here]
- Injected dose [2]: 9.6%
- Injected dose [3]: 1.45%
- Injected dose [4]: 3%
- Injected dose [5]: 11.5%
- Injected dose [6]: 2.8%
- Injected dose [7]: 3.5%
- Injected dose [8]: 3.6%
- Injected dose [9]: 8.9%
- Injected dose [10]: 8.5%
- Injected dose [11]: 15.2%
- Injected dose [12]: 2.8%
- Injected dose [13]: 1.27%
- Injected dose [14]: 17.3%
- Injected dose [15]: 13.7%
- Injected dose [16]: 3.9%
- Injected dose [17]: 13.1%
- Injected dose [18]: 8.9%
- Injected dose [19]: 1.79%
- Injected dose [20]: 5.2%
